Drawing on the RNAGym collection of RNA variant scans (doi:10.1126/science.aae0568), this text covers yeast fitness for 38 variants.

This sample holds only a part of the variants without activity.

The labels stand for the following.
B1: tRNA (parent)
chain: GUUCCGUUGGCGUAAUGGUAACGCGUCUCCCUCCUAAGGAGAAGACUGCGGGUUCGAGUCCCGUACGGAACG

The variants in this data set derive from B1. Kind of data set: yeast fitness relative to wild type (ratio to wild type); higher = fitter; tRNA-Arg(CCU), competitive growth, 37 C, YPD. In outline:
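Changes in genotype frequencies gave Darwinian fitness relative to wild type. Frequencies were read by 100-nucleotide paired-end sequencing of gene amplicons before and after pooled Saccharomyces cerevisiae strains, carrying tRNA-Arg(CCU) gene variants at the native locus, were competed in YPD at 37°C for 24 hours in six replicates. A genotype was kept only with ≥ 100 starting reads, and estimates < 0.5 were set to 0.5.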
Take GUUCCGUUGGCGUAAUGGUACCGCGUUUCCCUCCUAAGGAGAAGCCUGUGGGUUCGAGUCCCGUACGGAACG [A21C C27U A45C C49U]: the yeast fitness is no more than 0.5.

For GUUCCGUUGGCGUAAUGGUACCGCGUCUCUCUCCUAAGGAGAAGGCUGCGGGUUCGAGUCCCGUACGGAACG [A21C C30U A45G], the yeast fitness was no more than 0.5.

As to GUUCCGUUGGCGUAAUGGUACCGCGUCUCCCUCCUAAGGAGAAGAGUGCGGGUUCGAGUCCCGUUCGGAACG [A21C C46G A65U], the yeast fitness worked out at 0.658.

Regarding GUUCCGUUGGCGUAAUGGUACCGCGUCUCCCUCCUAAGGAGAAGACUGCGGGUUCGAGUCCGGUCCGGAACG [A21C C62G A65C], the yeast fitness is no more than 0.5.

On to GUUCCGUUGGCGUAAUGGUACCGCGUCUCCCUCUUAAGGAGAAGACUGCGGGUUCGAGUCCCGUAUGGAACG [A21C C34U C66U], for which the yeast fitness is no more than 0.5.

Regarding GUUCCGUUGGCGUAAUGGUACCACGUCUCCCUCCUAAGGAGAAGACUGCGGCUUCGCGUCCCGUACGGAACG [A21C G23A G52C A57C], the yeast fitness was no more than 0.5.

For GUUCCGUUGGCGUAAUGGUACCGCGUCUCUCUCCUAAGGAGAUGACUCCGGGUUCGAGUCCCGUACGGAACG [A21C C30U A43U G48C], the yeast fitness was no more than 0.5.

As to GUUCCGUUGGCGUAAUGGUACCUCGUCUCCCUCCUAAGGAGAAGACUGCGGGUUCGAGUCCUGUGCGGAACG [A21C G23U C62U A65G], the yeast fitness is no more than 0.5.

As for GUUCCGUUGGCGUAAUGGUACCGCGUCUCCCUCAUAGGGAGAAGACUGCGGGUUCGAGUCCCGUACGGAACG [A21C C34A A37G], the yeast fitness stood at 0.513.

With GUUCCGUUGGCGUAAUGGUACCGCGUCUUCGUCCUAAGGAGAUGACUGCGGGUUCGAGUCCCGUUCGGAACG [A21C C29U C31G A43U A65U], the yeast fitness was found to be 0.593.

In the case of GUUCCGUUGGCGUAAUGGUACCGCGUCUGCCUCCUAAGGAGAAGACUGCGAGUUCGAGUCCCGUACGGAACG [A21C C29G G51A], the yeast fitness stood at 0.529.

GUUCCGUUGGCGUAAUGGUACCGCGUUUCCCUACUACGGAGAAGACUGCGGGUUCGAGUCCCGUACGGAACG [A21C C27U C33A A37C]: the yeast fitness was found to be 0.554.

As to GUUCCGUUGGCGUAAUGGUACCGCGUCUCCCUCAUAAGGAGAAGACUGCGGGUUCGAGUCCCGUACGGAACG [A21C C34A], the yeast fitness was 0.605.

On to GUUCCGUUGGCGUAAUGGUACCGCGUCUCCCUCCUAAGGAGAAGACUGCGGGUUCGAGUCCCGUACGUAACG [A21C G68U], for which the yeast fitness was determined as 0.789.

Consider GUUCCGUUGGCGUAAUGGUACCGCGUCUCCCUCCUAAGGAGAAGACUGCGGGUUCGAGUCCCGUACGAAACG [A21C G68A], for which the yeast fitness came to 0.799.

As to GUUCCGUUGGCGUAAUGGUACCGCGUCUCCCUCGUGAGGAGAAGAAUGCGGGUUCGAGUCCCGUACGGAACG [A21C C34G A36G C46A], the yeast fitness stood at 0.586.

Take GUUCCGUUGGCGUAAUGGUACCGCGUCUCUCGCCUAAGGAGAAGACUGCGGGCUCGAGUCCCGUACAGAACG [A21C C30U U32G U53C G67A]: the yeast fitness was no more than 0.5.

Turning to GUUCCGUUGGCGUAAUGGUACCGCGUCUACCUCCUAAGGAAAAGACUGCGGGUACGAGUCCCGUACGGAACG [A21C C29A G41A U54A], the yeast fitness was no more than 0.5.

As for GUUCCGUUGGCGUAAUGGUACCGCGUCUCCUUCCUAAGGAGAAGACUGCGGGUUCGAGUCCCGUACGGAACG [A21C C31U], the yeast fitness was determined as 0.733.

Turning to GUUCCGUUGGCGUAAUGGUACCGCGUCUCCAUCCUAAGGAGAAGACUGCGGGUUCGAGUCCCGUACGGAACG [A21C C31A], the yeast fitness came to 0.725.

For GUUCCGUUGGCGUAAUGGUACCGCGUCUCCCUCCUAAGGAGAACACUGCGGGUUCGAGUCCCGUACGGAACG [A21C G44C], the yeast fitness came to 0.627.

As to GUUCCGUUGGCGUAAUGGUACCGCGUCUCCAUGCUAAGGAGAAGGCUACGGGUUCGAGUCCCGUACGGAACG [A21C C31A C33G A45G G48A], the yeast fitness worked out at 0.579.

As for GUUCCGUUGGCGUAAUGGUACCGCGUCUCCCUCCUAAGGAGAAGACUGCGGGUUCGACUCCCGUAUGGAACG [A21C G58C C66U], the yeast fitness was no more than 0.5.

Take GUUCCGUUGGCGUAAUGGUACCGCGUUUCCCUCCUAAGGAGAAGACUGCGGGUUCGAGUCGCGUACGGAACG [A21C C27U C61G]: the yeast fitness is 0.534.

In the case of GUUCCGUUGGCGUAAUGGUACCGCGUCUCCCUCCUAAGGAGAAGAGUGGGGGUUCGAGUCCCGUACGGAACG [A21C C46G C49G], the yeast fitness turned out to be 0.655.

On to GUUCCGUUGGCGUAAUGGUACCACGUCUCCCUCCUAAGGAGAAGACUGCGGGUUCGACUCCCGUUCGGAACG [A21C G23A G58C A65U], for which the yeast fitness was no more than 0.5.

GUUCCGUUGGCGUAAUGGUACCGCGUCUCCCUUCUAAGGAGAAGACUGCGGGUUCGAGUCACGUACGCAACG [A21C C33U C61A G68C]: the yeast fitness was no more than 0.5.

For the variant GUUCCGUUGGCGUAAUGGUACCGCGUCUUCCUCCUAAGGAGAGGACUGCGGGUUCGAGUCCCGUAUGGAACG [A21C C29U A43G C66U], the yeast fitness is no more than 0.5.

As to GUUCCGUUGGCGUAAUGGUACCGCGUCUCCCUCCUAAGGAGAAGACUGCGGGUUCGAGUCCCGUACGCUACG [A21C G68C A69U], the yeast fitness is no more than 0.5.

With GUUCCGUUGGCGUAAUGGUACCGCGUCUCCCUCCUAAGGAGAAGACUGCGGGUUCGAGUCCUGUACGCAACG [A21C C62U G68C], the yeast fitness came to 0.601.

As for GUUCCGUUGGCGUAAUGGUACCGCGUCUCCCUCCUAAGGAGAAGAUUGCGGGUUCGAGUCCCGUACGGCACG [A21C C46U A69C], the yeast fitness came out at 0.668.

As for GUUCCGUUGGCGUAAUGGUACCGCGUCUCCCUCCUAAGGAGAAGACUGCGGGUUCGAGUCGCGUACGGAACG [A21C C61G], the yeast fitness stood at 0.585.

Turning to GUUCCGUUGGCGUAAUGGUACCGCGUCUCCCUCAUAAAGAGAAGUCUGCGGGUUCGAGUCCCGUACGGAACG [A21C C34A G38A A45U], the yeast fitness is 0.546.

As for GUUCCGUUGGCGUAAUGGUACCACGUCUCCCUCCUAAGGAGAAGACUGAGGGUUCGAGUGCCAUACGGAACG [A21C G23A C49A C60G G63A], the yeast fitness is no more than 0.5.

Regarding GUUCCGUUGGCGUAAUGGUACCGCGUCUUCCUCCUAAGGAGAAGACUGCGGGUUCGUGUUCUGUAUGGAACG [A21C C29U A57U C60U C62U C66U], the yeast fitness stood at 0.564.

For GUUCCGUUGGCGUAAUGGUACCGCCGCUCCCUCCUAAGGAGAAGACUGCGGGUUCGAGUCCCGUACGGAACG [A21C G25C U26G], the yeast fitness came out at 0.59.

GUUCCGUUGGCGUAAUGGUACCGCGUCUCCCUCCUAAGGAGAAGACUGAGGGUUCGAGUCCCGUACGGAGCG [A21C C49A A70G]: the yeast fitness is 0.626.

GUUCCGUUGGCGUAAUGGUACCGCGUCUCCCUCCUAAGGAGAAGAUUGCGGGUUCGAGUCCCGUUCGGAACG [A21C C46U A65U]: the yeast fitness was 0.556.
